# The M2OR odorant receptor database
# How the values were obtained:
# Conditions in all cases: stereoisomer not certain
# OR2L13 (Homo sapiens) = molecular target: T1, OR2L13 (Homo sapiens) (UniProt Q8N349)
# T1 sequence (whole entry): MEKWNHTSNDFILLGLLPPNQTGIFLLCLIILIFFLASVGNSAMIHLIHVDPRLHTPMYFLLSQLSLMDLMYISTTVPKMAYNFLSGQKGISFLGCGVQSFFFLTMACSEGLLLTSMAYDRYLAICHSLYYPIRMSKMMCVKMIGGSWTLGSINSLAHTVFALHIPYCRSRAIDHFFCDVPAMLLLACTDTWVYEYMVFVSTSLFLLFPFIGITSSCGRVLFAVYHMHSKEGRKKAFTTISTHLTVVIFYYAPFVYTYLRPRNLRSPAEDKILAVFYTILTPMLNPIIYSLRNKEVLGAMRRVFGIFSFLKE
# Outline: (§1)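 Each entry records the cell line, G-protein, co-transfected protein and tags used. Methods varied with the source, often transient luciferase assays in mammalian cell lines. A receptor–molecule pair is called responsive (active) if the original authors judged its signal statistically different from baseline and non-responsive (inactive) otherwise.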
# OR2L2 (Homo sapiens) = molecular target: T2, OR2L2 (Homo sapiens) (UniProt Q8NH16)
# T2 sequence (whole entry): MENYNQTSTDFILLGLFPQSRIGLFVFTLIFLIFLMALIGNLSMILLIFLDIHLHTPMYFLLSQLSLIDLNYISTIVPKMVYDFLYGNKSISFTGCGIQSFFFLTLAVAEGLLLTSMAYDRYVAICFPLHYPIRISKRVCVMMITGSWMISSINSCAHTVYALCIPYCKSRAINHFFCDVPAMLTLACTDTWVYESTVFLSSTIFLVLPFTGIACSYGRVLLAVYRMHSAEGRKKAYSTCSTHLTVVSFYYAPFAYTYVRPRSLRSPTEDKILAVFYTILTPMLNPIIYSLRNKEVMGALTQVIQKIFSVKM
# Outline: as §1
# OR2L3 (Homo sapiens) = molecular target: T3, OR2L3 (Homo sapiens) (UniProt Q8NG85)
# T3 sequence (whole entry): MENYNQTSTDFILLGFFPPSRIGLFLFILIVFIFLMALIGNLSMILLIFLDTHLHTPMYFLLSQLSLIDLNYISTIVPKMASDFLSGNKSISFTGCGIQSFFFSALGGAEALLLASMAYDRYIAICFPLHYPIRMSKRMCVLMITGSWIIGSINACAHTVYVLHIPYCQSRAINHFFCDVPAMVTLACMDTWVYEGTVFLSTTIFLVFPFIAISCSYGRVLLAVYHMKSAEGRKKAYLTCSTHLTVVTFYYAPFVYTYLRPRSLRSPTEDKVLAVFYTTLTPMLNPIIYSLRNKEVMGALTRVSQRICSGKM
# Outline: as §1
# OR2L5 (Homo sapiens) = molecular target: T4, OR2L5 (Homo sapiens) (UniProt Q8NG80)
# T4 sequence (whole entry): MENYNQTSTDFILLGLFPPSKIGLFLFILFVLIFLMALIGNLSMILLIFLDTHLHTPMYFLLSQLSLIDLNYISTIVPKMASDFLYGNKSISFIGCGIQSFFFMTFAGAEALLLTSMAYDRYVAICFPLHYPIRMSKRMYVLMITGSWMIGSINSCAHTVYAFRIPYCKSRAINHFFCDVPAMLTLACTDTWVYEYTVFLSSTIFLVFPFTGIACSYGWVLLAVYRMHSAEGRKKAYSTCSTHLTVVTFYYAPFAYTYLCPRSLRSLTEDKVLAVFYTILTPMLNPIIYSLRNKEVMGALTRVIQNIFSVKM
# Outline: as §1
# OR2L8 (Homo sapiens) = molecular target: T5, OR2L8 (Homo sapiens) (UniProt Q8NGY9)
# T5 sequence (whole entry): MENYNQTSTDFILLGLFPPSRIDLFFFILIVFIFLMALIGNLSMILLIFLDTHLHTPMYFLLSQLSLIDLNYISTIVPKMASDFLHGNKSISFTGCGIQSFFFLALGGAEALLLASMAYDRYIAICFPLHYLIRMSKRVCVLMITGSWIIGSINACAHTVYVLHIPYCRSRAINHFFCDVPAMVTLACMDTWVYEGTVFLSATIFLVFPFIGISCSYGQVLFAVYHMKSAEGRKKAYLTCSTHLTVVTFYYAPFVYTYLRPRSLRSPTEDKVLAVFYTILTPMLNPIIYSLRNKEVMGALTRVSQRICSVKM
# Outline: as §1
# OR2M2 (Homo sapiens) = molecular target: T6, OR2M2 (Homo sapiens) (UniProt Q96R28)
# T6 sequence (whole entry): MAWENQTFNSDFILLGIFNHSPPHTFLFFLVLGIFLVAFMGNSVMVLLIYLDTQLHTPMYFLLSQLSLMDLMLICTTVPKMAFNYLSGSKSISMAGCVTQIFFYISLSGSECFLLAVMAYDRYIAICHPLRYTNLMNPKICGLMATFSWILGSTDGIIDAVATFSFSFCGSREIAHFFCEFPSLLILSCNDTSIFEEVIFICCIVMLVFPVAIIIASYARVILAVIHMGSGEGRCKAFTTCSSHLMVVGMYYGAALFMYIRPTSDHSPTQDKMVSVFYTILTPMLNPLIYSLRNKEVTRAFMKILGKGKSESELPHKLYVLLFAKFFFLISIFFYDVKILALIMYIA
# Outline: as §1
# OR2M3 (Homo sapiens) = molecular target: T7, OR2M3 (Homo sapiens) (UniProt Q8NG83)
# T7 sequence (whole entry): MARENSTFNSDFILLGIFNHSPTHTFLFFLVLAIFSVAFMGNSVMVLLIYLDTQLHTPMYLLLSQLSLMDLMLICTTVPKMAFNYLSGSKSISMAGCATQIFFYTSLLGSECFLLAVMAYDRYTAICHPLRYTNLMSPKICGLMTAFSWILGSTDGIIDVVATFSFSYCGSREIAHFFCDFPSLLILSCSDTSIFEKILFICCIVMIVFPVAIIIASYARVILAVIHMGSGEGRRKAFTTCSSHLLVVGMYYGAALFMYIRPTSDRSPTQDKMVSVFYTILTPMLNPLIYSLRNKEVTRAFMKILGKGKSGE
# Outline: as §1
smiles,measurement,setting,value
CCCCCCCCCCCCCCCC(=O)OC,odorant receptor agonist call,OR2L13 (Homo sapiens),inactive
Cc1ccc(C(C)C)cc1,odorant receptor agonist call,OR2L13 (Homo sapiens),inactive
CCCCCCC(=O)[O-].[H+],odorant receptor agonist call,OR2L13 (Homo sapiens),inactive
CCCCCCCCCCCCCCCC(=O)[O-].[H+],odorant receptor agonist call,OR2L13 (Homo sapiens),inactive
CCCCCCCCCCCCCC(=O)O,odorant receptor agonist call,OR2L13 (Homo sapiens),inactive
Cc1cnc(C)cn1,odorant receptor agonist call,OR2L13 (Homo sapiens),inactive
Cc1cccc(C)c1C,odorant receptor agonist call,OR2L13 (Homo sapiens),inactive
CC1=C(O)C(=O)C(C)O1 (stereo not drawn),odorant receptor agonist call,OR2L13 (Homo sapiens),inactive
same,odorant receptor agonist call,OR2L2 (Homo sapiens),inactive
same,odorant receptor agonist call,OR2L3 (Homo sapiens),inactive
same,odorant receptor agonist call,OR2L5 (Homo sapiens),inactive
same,odorant receptor agonist call,OR2L8 (Homo sapiens),inactive
same,odorant receptor agonist call,OR2M2 (Homo sapiens),inactive
same,odorant receptor agonist call,OR2M3 (Homo sapiens),inactive
CC(C=O)Cc1ccc(C(C)(C)C)cc1 (stereo not drawn),odorant receptor agonist call,OR2L13 (Homo sapiens),inactive
CCCCCC(=O)C(C)C(C)=O (stereo not drawn),odorant receptor agonist call,OR2L13 (Homo sapiens),inactive
same,odorant receptor agonist call,OR2L2 (Homo sapiens),inactive
same,odorant receptor agonist call,OR2L3 (Homo sapiens),inactive
same,odorant receptor agonist call,OR2L5 (Homo sapiens),inactive
same,odorant receptor agonist call,OR2L8 (Homo sapiens),inactive
same,odorant receptor agonist call,OR2M2 (Homo sapiens),inactive
same,odorant receptor agonist call,OR2M3 (Homo sapiens),inactive
Cc1cnc(C)c(C)n1,odorant receptor agonist call,OR2L13 (Homo sapiens),inactive
same,odorant receptor agonist call,OR2L2 (Homo sapiens),inactive
same,odorant receptor agonist call,OR2L3 (Homo sapiens),inactive
same,odorant receptor agonist call,OR2L5 (Homo sapiens),inactive
same,odorant receptor agonist call,OR2L8 (Homo sapiens),inactive
same,odorant receptor agonist call,OR2M2 (Homo sapiens),inactive
same,odorant receptor agonist call,OR2M3 (Homo sapiens),inactive
CCCCOCC(C)O (stereo not drawn),odorant receptor agonist call,OR2L13 (Homo sapiens),inactive
CCC1OC(=O)C(O)=C1C (stereo not drawn),odorant receptor agonist call,OR2L13 (Homo sapiens),inactive
same,odorant receptor agonist call,OR2L2 (Homo sapiens),inactive
same,odorant receptor agonist call,OR2L3 (Homo sapiens),inactive
same,odorant receptor agonist call,OR2L5 (Homo sapiens),inactive
same,odorant receptor agonist call,OR2L8 (Homo sapiens),inactive
same,odorant receptor agonist call,OR2M2 (Homo sapiens),inactive
same,odorant receptor agonist call,OR2M3 (Homo sapiens),inactive
CCCCC(=O)C(C)=O,odorant receptor agonist call,OR2L13 (Homo sapiens),inactive
CCC1OC(C)=C(O)C1=O (stereo not drawn),odorant receptor agonist call,OR2L13 (Homo sapiens),inactive
same,odorant receptor agonist call,OR2L2 (Homo sapiens),inactive
same,odorant receptor agonist call,OR2L3 (Homo sapiens),inactive
same,odorant receptor agonist call,OR2L5 (Homo sapiens),inactive
same,odorant receptor agonist call,OR2L8 (Homo sapiens),inactive
same,odorant receptor agonist call,OR2M2 (Homo sapiens),inactive
same,odorant receptor agonist call,OR2M3 (Homo sapiens),inactive
CCCCCCCCCC(=O)OC,odorant receptor agonist call,OR2L13 (Homo sapiens),inactive
CCCCCC(S)C(C)CO (stereo not drawn),odorant receptor agonist call,OR2L13 (Homo sapiens),inactive
same,odorant receptor agonist call,OR2L2 (Homo sapiens),inactive
same,odorant receptor agonist call,OR2L3 (Homo sapiens),inactive
same,odorant receptor agonist call,OR2L5 (Homo sapiens),inactive
same,odorant receptor agonist call,OR2L8 (Homo sapiens),inactive
same,odorant receptor agonist call,OR2M2 (Homo sapiens),inactive
same,odorant receptor agonist call,OR2M3 (Homo sapiens),inactive
CCCCCCCCCCCCCCCC(=O)OCC,odorant receptor agonist call,OR2L13 (Homo sapiens),inactive
CCCCCCCCCCCCO,odorant receptor agonist call,OR2L13 (Homo sapiens),active
CC(O)C(=O)[O-].[H+] (stereo not drawn),odorant receptor agonist call,OR2L13 (Homo sapiens),inactive
CCCCCCCCCCCC(=O)OCC,odorant receptor agonist call,OR2L13 (Homo sapiens),inactive
CCCCCCCCO,odorant receptor agonist call,OR2L13 (Homo sapiens),inactive
same,odorant receptor agonist call,OR2L2 (Homo sapiens),inactive
CCCCCCCC(=O)OC,odorant receptor agonist call,OR2L13 (Homo sapiens),inactive
CCCO,odorant receptor agonist call,OR2L13 (Homo sapiens),inactive
CCCCCCCCCCCCCCCCCC(=O)[O-].[H+],odorant receptor agonist call,OR2L13 (Homo sapiens),inactive
CCCCCCCCCCCC(=O)O,odorant receptor agonist call,OR2L13 (Homo sapiens),inactive
CCCCCCC=CCCC=O,odorant receptor agonist call,OR2L13 (Homo sapiens),inactive
same,odorant receptor agonist call,OR2L2 (Homo sapiens),inactive
same,odorant receptor agonist call,OR2L3 (Homo sapiens),inactive
same,odorant receptor agonist call,OR2L5 (Homo sapiens),inactive
same,odorant receptor agonist call,OR2L8 (Homo sapiens),inactive
same,odorant receptor agonist call,OR2M2 (Homo sapiens),inactive
same,odorant receptor agonist call,OR2M3 (Homo sapiens),inactive
CCCCCCCCCCCCCC(=O)OCC,odorant receptor agonist call,OR2L13 (Homo sapiens),inactive
CCCCCCCCCCCCCCCCCC(=O)OC,odorant receptor agonist call,OR2L13 (Homo sapiens),inactive
CCCCCCCCCCCCCC(=O)OC,odorant receptor agonist call,OR2L13 (Homo sapiens),inactive
CCCCCCCCCCCC(=O)OC,odorant receptor agonist call,OR2L13 (Homo sapiens),inactive
CCCC(=O)CC,odorant receptor agonist call,OR2L13 (Homo sapiens),inactive
CCC(O)CC,odorant receptor agonist call,OR2L13 (Homo sapiens),inactive
COc1ccc2[nH]cc(CCNC(C)=O)c2c1,odorant receptor agonist call,OR2L13 (Homo sapiens),inactive
CCCCCCCCCCCCCCC(=O)O,odorant receptor agonist call,OR2L13 (Homo sapiens),inactive
CCCCCCCCCCCCCCCCCC(=O)OCC,odorant receptor agonist call,OR2L13 (Homo sapiens),inactive
CC(C)=CCCC(C)=CCCC(C)=CCO,odorant receptor agonist call,OR2L13 (Homo sapiens),inactive
CCCC(S)CCOC(C)=O (stereo not drawn),odorant receptor agonist call,OR2L13 (Homo sapiens),inactive
same,odorant receptor agonist call,OR2L2 (Homo sapiens),inactive
same,odorant receptor agonist call,OR2L3 (Homo sapiens),inactive
same,odorant receptor agonist call,OR2L5 (Homo sapiens),inactive
same,odorant receptor agonist call,OR2L8 (Homo sapiens),inactive
same,odorant receptor agonist call,OR2M2 (Homo sapiens),inactive
same,odorant receptor agonist call,OR2M3 (Homo sapiens),inactive
CCCCCC1CCC(=O)O1 (stereo not drawn),odorant receptor agonist call,OR2M3 (Homo sapiens),inactive
